Assay results: publication PMC12560046 (RSC Chemical Biology, 2025)

Key:
[1] = tested on: hepatitis B virus (HBV); settings: HepAD38 cells, 1–10 μM; cited from earlier work
[2] = tested on: hepatitis B virus (HBV); assay: Inhibition of HBsAg secretion in HBV-replicating HepAD38 cells; format: cell-based; settings: for Inhibition of HBsAg secretion (in words): 5 μM, relative to vehicle 0.5% DMSO
Summary of the method: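 HepAD38 cells carry an integrated HBV genome under a tetracycline-regulated promoter, […]. Cells were treated with test compound. HBsAg secreted into the culture supernatant was quantified by ELISA. Selectivity index was taken as CC50/IC50.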

[3] = tested on: HepAD38 cells; assay: Cytotoxicity in HepAD38 cells; format: cell-based; settings: read-out: Cytotoxicity CC50, MTS assay, 0 to 100 μM
[4] = tested on: hepatitis B virus (HBV); assay: Reduction of intracellular HBV rcDNA in HepAD38 cells; format: cell-based; settings: qPCR, relative to 0.5% DMSO vehicle
[5] = Cytotoxicity in HepAD38 cells; format: cell-based; settings: human, Cytotoxicity CC50, HepAD38 cells, MTS assay, 0 to 100 μM

Row | SMILES | Effect on cccDNA levels (in words) [1] | Inhibition of HBsAg secretion (in words) ([2]; HepAD38 cells) | Selectivity index: CC50/IC50 ([2]; HepAD38 cells, CC50 (MTS) / HBsAg IC50) | IC50 ([2]; Hepatitis B virus, HePAD38, read-out: HBsAg IC50) [µM] | CC50 [3] [µM] | rcDNA inhibition [%]: compound (5 μM) [4] | CC50 at 14 days [5] [µM]
1 | C[C@@]1(CO)[C@H](O)CC[C@@]2(C)[C@H]1CC[C@H]1C[C@@H]3C[C@@]12CC[C@]3(O)CO [aphidicolin] | effectively reduces cccDNA levels in a dose-dependent manner | – | – | – | – | – | –
2 | CC[C@]12C=CCN3CC[C@]4(C(=C(C(=O)OC)C1)Nc1ccccc14)[C@@H]32 [compound 6, tabersonine] | – | only modest inhibitory activity | 2.86 | 14.6 ± 4.1 | 41.8 ± 3.1 | minimal or no effect | –
3 | CCOC(=O)C1=C[C@]2(CC)CCCN3CCc4c(n1c1ccccc41)[C@@H]32 [compound 8, vinpocetine] | – | negligible inhibitory effects | – | – | – | minimal or no effect | > 100
